Experimental data published in ChEMBL document CHEMBL3868633, “Linker dependent intercalation of bisbenzimidazole-aminosugars in an RNA duplex; selectivity in RNA vs. DNA binding” (Bioorg Med Chem Lett, 2016).
The source made the active and inactive calls. No cut-off for these calls is given here.

Legend:
[1] = Binding affinity to poly(rA).(rU) RNA duplex (unknown origin) assessed as appearance of negative induced LD signal at 348 nanometer at 100 uM after 5 mins by microvolume couette flow linear dichroism method
Procedure, shortened: (§1)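 Linear dichroism spectra of poly(rA)•(rU) (1 mM/bp) alone and mixed with ligand at rbd 10. Run in 10 mM sodium cacodylate, 0.5 mM EDTA, 100 mM NaCl, pH 7.0, at room temperature.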

[2] = Binding affinity to d(CGCAAATTTGCG)2 DNA (unknown origin) assessed as thermal stability by measuring change in melting temperature by UV-Vis spectrophotometry
[3] = Binding affinity to poly(rA).(rU) RNA duplex (unknown origin) assessed as thermal stability by measuring change in melting temperature at 5 uM by UV-Vis spectrophotometry
Procedure, shortened: (§2)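 UV thermal denaturation of poly(rA)•(rU) duplex at 15 µM/bp, with and without ligand, in 10 mM sodium cacodylate, 0.5 mM EDTA, 100 mM NaCl, pH 7.0. ΔTm is the shift from the melting temperature of free RNA.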

[4] = Inhibition of ethidium bromide binding to r(CGCAAAUUUGCG)2 RNA (unknown origin) at 1:1 ratio of ligand:RNA measured after 5 mins by fluorescent intercalator displacement assay relative to control
Procedure, shortened: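 Buffer is 10 mM sodium cacodylate, 0.5 mM EDTA, 100 mM NaCl, pH 7.0, at 23 °C. Read-out is the percent change in fluorescence emission on ligand addition.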

[5] = Binding affinity to r(CGCAAAUUUGCG)2 RNA duplex (unknown origin) assessed as thermal stability by measuring change in melting temperature at 5 uM by UV-Vis spectrophotometry
[6] = Binding affinity to poly(rA).(rU) RNA duplex (unknown origin) assessed as appearance of induced CD band at 320 to 380 nanometer measured after 5 mins by circular dichroism titration method
Procedure, shortened: (§3)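 Poly(rA)•(rU) at 40 µM/bp in 10 mM sodium cacodylate, 0.5 mM EDTA, 100 mM NaCl, pH 7.0, 25 °C. Concentrated ligand added serially, with 5 min equilibration before each CD scan. Each measurement averages two scans. Changes in nucleic acid CD intensity are plotted against rbd (RNA base pairs per drug) to derive binding site size.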

[7] = Binding affinity to poly(rA).(rU) RNA duplex (unknown origin) assessed as decrease in CD band intensity at 263 nanometer measured after 5 mins by circular dichroism titration method; procedure, shortened: as §3
[8] = Binding affinity to poly(rA).(rU) RNA duplex (unknown origin) assessed as hypochromicity at 3 uM by UV-vis absorption method
[9] = Binding affinity to poly(rA).(rU) RNA duplex (unknown origin) assessed as red shift at 3 uM by UV-vis absorption method
[10] = Binding affinity to poly(rA).(rU) RNA duplex (unknown origin) assessed as change in CD band intensity at 266 nanometer measured after 5 mins by circular dichroism titration method
Procedure, shortened: (§4)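 Circular dichroism titration of poly(rA)•(rU) at 40 µM/bp in 10 mM sodium cacodylate, 0.5 mM EDTA, 100 mM NaCl, pH 7.0, at 25 °C. Concentrated ligand is added serially, with five minutes of equilibration after each addition. Each spectrum is the average of two scans. Binding site size (rbd, RNA base pairs per drug) is taken from the change in nucleic acid CD intensity.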

[11] = Binding affinity to poly(rA).(rU) RNA duplex (unknown origin) assessed as thermal stability by measuring change in melting temperature at 5 uM in presence of neomycin by UV-Vis spectrophotometry
[12] = Binding affinity to poly(rA).(rU) RNA duplex (unknown origin) assessed as isosbestic point at 362 nanometer at 3 uM by UV-vis absorption method
[13] = Binding affinity to poly(rA).(rU) RNA duplex (unknown origin) assessed as appearance of unidirectional induced CD at 347 nanometer measured after 5 mins by circular dichroism titration method; procedure, shortened: as §4
[14] = Binding affinity to poly(rA).(rU) RNA duplex (unknown origin) assessed as appearance of negative induced CD at 347 nanometer measured after 5 mins by circular dichroism titration method; procedure, shortened: as §4
[15] = Binding affinity to poly(rA).(rU) RNA duplex (unknown origin) assessed as change in LD signal at 260 nanometer at 100 uM after 5 mins by microvolume couette flow linear dichroism method; procedure, shortened: as §1
[16] = Inhibition of ethidium bromide binding to r(CGCAAAUUUGCG)2 RNA (unknown origin) after 5 mins by fluorescent intercalator displacement assay
[17] = Binding affinity to poly(rA).(rU) RNA duplex (unknown origin) measured after 5 mins by circular dichroism titration method; procedure, shortened: as §4
[18] = Binding affinity to poly(rA).(rU) RNA duplex (unknown origin) assessed as thermal stability by measuring change in melting temperature at 5 uM in presence of Hoechst 33258 by UV-Vis spectrophotometry; procedure, shortened: as §2

Activity [1]	ΔTm [2]	ΔTm [3]	inhibition [4]	SMILES	further results
–	–	0.3 °C	–	C#CCOCCCCCCOc1ccc(-c2nc3ccc(-c4nc5ccc(N6CCN(C)CC6)cc5[nH]4)cc3[nH]2)cc1	–
–	–	-1.2 °C	–	C#CCCCCOc1ccc(-c2nc3ccc(-c4nc5ccc(N6CCN(C)CC6)cc5[nH]4)cc3[nH]2)cc1	–
–	–	0 °C	–	C#CCOc1ccc(-c2nc3ccc(-c4nc5ccc(N6CCN(C)CC6)cc5[nH]4)cc3[nH]2)cc1	–
–	–	0.3 °C	–	C#CCOCCCCOc1ccc(-c2nc3ccc(-c4nc5ccc(N6CCN(C)CC6)cc5[nH]4)cc3[nH]2)cc1	–
–	–	0.3 °C	–	C#CCOCCCCCCCCCCOc1ccc(-c2nc3ccc(-c4nc5ccc(N6CCN(C)CC6)cc5[nH]4)cc3[nH]2)cc1	–
–	–	-0.4 °C	–	C#CCCCCCCCCCOc1ccc(-c2nc3ccc(-c4nc5ccc(N6CCN(C)CC6)cc5[nH]4)cc3[nH]2)cc1	–
–	–	0.7 °C	–	C#CCOCCCCCCCCOc1ccc(-c2nc3ccc(-c4nc5ccc(N6CCN(C)CC6)cc5[nH]4)cc3[nH]2)cc1	–

The remaining lines, values behind:

SMILES	Activity [1]	ΔTm [2]	ΔTm [3]	inhibition [4]	further results
CN1CCN(c2ccc3nc(-c4ccc5nc(-c6ccc(OCCCCOCc7cn(C[C@H]8O[C@@H](O[C@@H]9[C@@H](O)[C@H](N)C[C@H](N)[C@H]9O[C@H]9O[C@H](CN)[C@@H](O)[C@H](O)[C@H]9N)[C@H](O)[C@@H]8O[C@H]8OC(CN)[C@@H](O)[C@H](O)[C@H]8N)nn7)cc6)[nH]c5c4)[nH]c3c2)CC1 (stereo not given in full)	Active	24.6 °C	15 °C	20.7 to 36.2%	–
CN1CCN(c2ccc3nc(-c4ccc5nc(-c6ccc(OCCCCCCCCc7cn(C[C@H]8O[C@@H](O[C@@H]9[C@@H](O)[C@H](N)C[C@H](N)[C@H]9O[C@H]9O[C@H](CN)[C@@H](O)[C@H](O)[C@H]9N)[C@H](O)[C@@H]8O[C@H]8OC(CN)[C@@H](O)[C@H](O)[C@H]8N)nn7)cc6)[nH]c5c4)[nH]c3c2)CC1 (stereo not given in full)	Active	13.2 °C	–	20.7 to 36.2%	ΔTm [5]: 16.2 °C
C#CCOCCOCCOCCOCCOCCOCCOc1ccc(-c2nc3ccc(-c4nc5ccc(N6CCN(C)CC6)cc5[nH]4)cc3[nH]2)cc1	–	–	0.2 °C	–	–
CN1CCN(c2ccc3nc(-c4ccc5nc(-c6ccc(OCCCCCCCCOCc7cn(C[C@H]8O[C@@H](O[C@@H]9[C@@H](O)[C@H](N)C[C@H](N)[C@H]9O[C@H]9O[C@H](CN)[C@@H](O)[C@H](O)[C@H]9N)[C@H](O)[C@@H]8O[C@H]8OC(CN)[C@@H](O)[C@H](O)[C@H]8N)nn7)cc6)[nH]c5c4)[nH]c3c2)CC1 (stereo not given in full)	Active	21.7 °C	21.9 °C	20.7 to 36.2%	–
CN1CCN(c2ccc3[nH]c(-c4ccc5[nH]c(-c6ccc(O)cc6)nc5c4)nc3c2)CC1	–	–	0.4 °C	8.2%	Activity [6]: Active; Activity [7]: Active; Activity [8]: 32.2%; Activity [9]: 1 nm; Activity [10]: Active; ΔTm [11]: 10.5 °C
CN1CCN(c2ccc3nc(-c4ccc5nc(-c6ccc(OCc7cn(C[C@H]8O[C@@H](O[C@@H]9[C@@H](O)[C@H](N)C[C@H](N)[C@H]9O[C@H]9O[C@H](CN)[C@@H](O)[C@H](O)[C@H]9N)[C@H](O)[C@@H]8O[C@H]8OC(CN)[C@@H](O)[C@H](O)[C@H]8N)nn7)cc6)[nH]c5c4)[nH]c3c2)CC1 (stereo not given in full)	Active	23.8 °C	–	20.7 to 36.2%	ΔTm [5]: 9.1 °C
CN1CCN(c2ccc3nc(-c4ccc5nc(-c6ccc(OCCOCCOCCOCCOCCOCCOCc7cn(C[C@H]8O[C@@H](O[C@@H]9[C@@H](O)[C@H](N)C[C@H](N)[C@H]9O[C@H]9O[C@H](CN)[C@@H](O)[C@H](O)[C@H]9N)[C@H](O)[C@@H]8O[C@H]8OC(CN)[C@@H](O)[C@H](O)[C@H]8N)nn7)cc6)[nH]c5c4)[nH]c3c2)CC1 (stereo not given in full)	Active	16.4 °C	–	20.7 to 36.2%	ΔTm [5]: 7.2 °C
CN1CCN(c2ccc3nc(-c4ccc5nc(-c6ccc(OCCCCCCOCc7cn(C[C@H]8O[C@@H](O[C@@H]9[C@@H](O)[C@H](N)C[C@H](N)[C@H]9O[C@H]9O[C@H](CN)[C@@H](O)[C@H](O)[C@H]9N)[C@H](O)[C@@H]8O[C@H]8OC(CN)[C@@H](O)[C@H](O)[C@H]8N)nn7)cc6)[nH]c5c4)[nH]c3c2)CC1 (stereo not given in full)	Active	22.2 °C	15.8 to 19 °C	20.7 to 36.2%	Activity [12]: Active; Activity [13]: Active; Activity [8]: 34.1%; Activity [9]: 10 nm; Activity [14]: Active; Activity [10]: Active
CN1CCN(c2ccc3nc(-c4ccc5nc(-c6ccc(OCCCCc7cn(C[C@H]8O[C@@H](O[C@@H]9[C@@H](O)[C@H](N)C[C@H](N)[C@H]9O[C@H]9O[C@H](CN)[C@@H](O)[C@H](O)[C@H]9N)[C@H](O)[C@@H]8O[C@H]8OC(CN)[C@@H](O)[C@H](O)[C@H]8N)nn7)cc6)[nH]c5c4)[nH]c3c2)CC1 (stereo not given in full)	Active	22.8 °C	–	20.7 to 36.2%	Activity [15]: Active; Ka [16]: 8.8 ×10⁶ /M; ΔTm [5]: 15.1 °C
C#CCOCCCCCCCCCCCCOc1ccc(-c2nc3ccc(-c4nc5ccc(N6CCN(C)CC6)cc5[nH]4)cc3[nH]2)cc1	–	–	-0.2 °C	–	–
CN1CCN(c2ccc3nc(-c4ccc5nc(-c6ccc(OCCCCCCCCCCCCOCc7cn(C[C@H]8O[C@@H](O[C@@H]9[C@@H](O)[C@H](N)C[C@H](N)[C@H]9O[C@H]9O[C@H](CN)[C@@H](O)[C@H](O)[C@H]9N)[C@H](O)[C@@H]8O[C@H]8OC(CN)[C@@H](O)[C@H](O)[C@H]8N)nn7)cc6)[nH]c5c4)[nH]c3c2)CC1 (stereo not given in full)	Active	18.2 °C	–	20.7 to 36.2%	–
CN1CCN(c2ccc3nc(-c4ccc5nc(-c6ccc(OCCCCCCCCCCOCc7cn(C[C@H]8O[C@@H](O[C@@H]9[C@@H](O)[C@H](N)C[C@H](N)[C@H]9O[C@H]9O[C@H](CN)[C@@H](O)[C@H](O)[C@H]9N)[C@H](O)[C@@H]8O[C@H]8OC(CN)[C@@H](O)[C@H](O)[C@H]8N)nn7)cc6)[nH]c5c4)[nH]c3c2)CC1 (stereo not given in full)	Active	19 °C	20.3 °C	20.7 to 36.2%	–
NC[C@@H]1O[C@H](O[C@H]2[C@@H](O)[C@H](O[C@@H]3[C@@H](O)[C@H](N)C[C@H](N)[C@H]3O[C@H]3O[C@H](CN)[C@@H](O)[C@H](O)[C@H]3N)O[C@@H]2CO)[C@H](N)[C@@H](O)[C@@H]1O	–	–	10.8 °C	20.4%	Activity [17]: Active; Activity [10]: Active; ΔTm [18]: 10.5 °C
